From ChEMBL document CHEMBL1212901, “Dimethylaminopyridine derivatives of lupane triterpenoids are potent disruptors of mitochondrial structure and function” (2010)
Active and inactive are the calls of the source. The calls are words filed in the database; no cut-off is given here.

Key:
WM3211 [1] = experiment: Induction of apoptosis in human WM3211 cells assessed as mitochondrial depolarization upto 4 ug/ml by flow cytometry; type: functional, cell-based
In short: (§1)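 Cells suspended at 30,000 cells/ml in culture medium and exposed to compound at the single top test concentration for 5 h. TMRM added to 100 nM final for a further 60 min, then analysed by flow cytometry without medium replacement. Fluorescence given as percent of the DMSO vehicle control for each line. Mean of three independent experiments, SEM.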

WM793 [2] = experiment: Induction of apoptosis in human WM793 cells assessed as reduction in mitochondrial polarization upto 4 ug/ml by flow cytometry; type: functional, cell-based; in short: as §1
WM3211 [3] = experiment: Induction of apoptosis in human WM3211 cells assessed as mitochondrial fragmentation upto 4 ug/ml by flow cytometry; type: functional, cell-based
WM793 [4] = experiment: Induction of apoptosis in human WM793 cells assessed as mitochondrial fragmentation upto 4 ug/ml by flow cytometry; type: functional, cell-based
WM793 [5] = experiment: Induction of apoptosis in human WM793 cells assessed as change in fluorescence intensity using TMRM labeling by flow cytometry; type: functional, cell-based; in short: as §1
WM3211 [6] = experiment: Induction of apoptosis in human WM3211 cells assessed as change in mitochondrial morphology upto 4 ug/ml by flow cytometry; type: functional, cell-based
WM3211 [7] = experiment: Induction of apoptosis in human WM3211 cells assessed as change in fluorescence intensity using TMRM labeling by flow cytometry; type: functional, cell-based; in short: as §1
[8] = Antiproliferative activity against human WM3211 cells after 3 days by SRB assay; type: functional; conditions: read-out: ED50 (the source's name)
In short: (§2)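 WM3211 or WM793 melanoma cells in high-glucose DMEM with 8% Fetal Clone III, 3.5% horse serum and 5 mM Glutamax. Seeded at 20,000 cells/ml and rested 24 h. Serial 1:1 dilutions from 2 mg/ml DMSO stocks, incubated 72 h. Vehicle 0.2% DMSO. Cells fixed and stained with 0.5% SRB, dye eluted in Tris pH 10, A540 read. ED50 is the 50%-of-vehicle value taken from mean curves of three independent experiments.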

[9] = Antiproliferative activity against human WM793 cells after 3 days by SRB assay; type: functional; conditions: read-out: ED50 (the source's name); in short: as §2
WM793 [10] = experiment: Induction of apoptosis in human WM793 cells assessed as vacuolization upto 4 ug/ml by flow cytometry; type: functional, cell-based
[11] = Antiproliferative activity against human WM3211 cells at 4 ug/ml after 3 days by SRB assay; type: functional
In short: (§3)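 SRB proliferation in WM3211 or WM793 cells at the top concentration of the dilution series, after three days of exposure. Cells seeded at 20,000 cells/ml, with compound added after 24 h recovery. Vehicle control 0.2% DMSO. Growth read as A540 of Tris-eluted SRB and expressed as percent of vehicle control.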

[12] = Antiproliferative activity against human WM793 cells at 4 ug/ml after 3 days by SRB assay; type: functional; in short: as §3

## C=C(C)[C@@H]1CC[C@]2(COC(=O)C[n+]3ccc(N(C)C)cc3)CC[C@]3(C)[C@H](CC[C@@H]4[C@@]5(C)CC[C@H](OC(=O)C[n+]6ccc(N(C)C)cc6)C(C)(C)[C@@H]5CC[C@]43C)[C@@H]12 [listing 1 of 3 here]
WM3211 [1]
  Activity: Active
WM793 [2]
  Activity: Active
WM3211 [3]
  Activity: Active
WM793 [4]
  Activity: Active
WM793 [5]
  Activity: Active

## C=C(C[n+]1ccc(N(C)C)cc1)[C@@H]1CC[C@]2(C(=O)O)CC[C@]3(C)[C@H](CC[C@@H]4[C@@]5(C)CC[C@H](O)C(C)(C)[C@@H]5CC[C@]43C)[C@@H]12
WM3211 [1]
  Activity: inactive
WM3211 [6]
  Activity: inactive
WM3211 [7]
  Activity: Active
WM793 [5]
  Activity: Active
[8]; Homo sapiens, WM3211, 72 h
  EC50: > 6100 nM
[9]; Homo sapiens, WM793, 72 h
  EC50: > 6100 nM

## C=C(C[n+]1ccc(N(C)C)cc1)[C@@H]1CC[C@]2(COC(=O)C(C)[n+]3ccc(N(C)C)cc3)CC[C@]3(C)[C@H](CC[C@@H]4[C@@]5(C)CC[C@H](OC(=O)C(C)[n+]6ccc(N(C)C)cc6)C(C)(C)[C@@H]5CC[C@]43C)[C@@H]12 (stereo partly drawn) [listing 1 of 3 here]
[8]
  EC50: > 3800 nM
[9]
  EC50: > 3800 nM

## C=C(C[n+]1ccc(N(C)C)cc1)[C@@H]1CC[C@]2(C(=O)O)CC[C@]3(C)[C@H](CC[C@@H]4[C@@]5(C)CC[C@H](OC(=O)C[n+]6ccc(N(C)C)cc6)C(C)(C)[C@@H]5CC[C@]43C)[C@@H]12 [listing 1 of 3 here]
[8]; Homo sapiens, WM3211, 72 h
  EC50: > 4400 nM
[9]; Homo sapiens, WM793, 72 h
  EC50: > 4400 nM

## C=C(C)[C@@H]1CC[C@]2(CO)CC[C@]3(C)[C@H](CC[C@@H]4[C@@]5(C)CC[C@H](OC(=O)C[n+]6ccc(N(C)C)cc6)C(C)(C)[C@@H]5CC[C@]43C)[C@@H]12 [listing 1 of 3 here]
[8]
  EC50: 300 nM
[9]
  EC50: 1900 nM

## C=C(C[n+]1ccc(N(C)C)cc1)[C@@H]1CC[C@]2(COC(=O)C(C)[n+]3ccc(N(C)C)cc3)CC[C@]3(C)[C@H](CC[C@@H]4[C@@]5(C)CC[C@H](OC(=O)C(C)[n+]6ccc(N(C)C)cc6)C(C)(C)[C@@H]5CC[C@]43C)[C@@H]12 (stereo partly drawn) [listing 2 of 3 here]
WM3211 [1]
  Activity: inactive
WM3211 [6]
  Activity: inactive
WM3211 [7]
  Activity: Active
WM793 [5]
  Activity: Active

## C=C(C)[C@@H]1CC[C@]2(CO)CC[C@]3(C)[C@H](CC[C@@H]4[C@@]5(C)CC[C@H](OC(=O)C[n+]6ccc(N(C)C)cc6)C(C)(C)[C@@H]5CC[C@]43C)[C@@H]12 [listing 2 of 3 here]
WM3211 [1]
  Activity: Active
WM3211 [6]
  Activity: Active
WM793 [2]
  Activity: Active
WM793 [10]
  Activity: Active

## C=C(C)[C@@H]1CC[C@]2(COC(=O)CCC[n+]3ccc(N(C)C)cc3)CC[C@]3(C)[C@H](CC[C@@H]4[C@@]5(C)CC[C@H](OC(=O)CCC[n+]6ccc(N(C)C)cc6)C(C)(C)[C@@H]5CC[C@]43C)[C@@H]12
WM3211 [1]
  Activity: Active
WM3211 [6]
  Activity: Active
WM793 [2]
  Activity: Active
WM3211 [7]
  Activity: Active
[8]; Homo sapiens, WM3211, 72 h
  EC50: 700 nM
[9]; Homo sapiens, WM793, 72 h
  EC50: 1300 nM

## C=C(C)[C@@H]1CC[C@]2(COC(=O)C(CC)[n+]3ccc(N(C)C)cc3)CC[C@]3(C)[C@H](CC[C@@H]4[C@@]5(C)CC[C@H](OC(=O)C(CC)[n+]6ccc(N(C)C)cc6)C(C)(C)[C@@H]5CC[C@]43C)[C@@H]12 (stereo partly drawn)
WM3211 [1]
  Activity: Active
WM793 [2]
  Activity: Active
WM3211 [3]
  Activity: Active
WM793 [4]
  Activity: Active
WM793 [5]
  Activity: Active
[8]; Homo sapiens, WM3211, 72 h
  EC50: 300 nM
[9]; Homo sapiens, WM793, 72 h
  EC50: 500 nM

## C=C(C)[C@@H]1CC[C@]2(COC(=O)C[n+]3ccc(N(C)C)cc3)CC[C@]3(C)[C@H](CC[C@@H]4[C@@]5(C)CC[C@H](OC(=O)C[n+]6ccc(N(C)C)cc6)C(C)(C)[C@@H]5CC[C@]43C)[C@@H]12 [listing 2 of 3 here]
[8]
  EC50: 500 nM
[9]
  EC50: 500 nM

## C=C(C)[C@@H]1CC[C@]2(C(=O)O)CC[C@]3(C)[C@H](CC[C@@H]4[C@@]5(C)CC[C@H](OC(=O)C[n+]6ccc(N(C)C)cc6)C(C)(C)[C@@H]5CC[C@]43C)[C@@H]12.[Br-]
[11]
  Activity: 40%
WM3211 [6]
  Activity: Active
WM3211 [7]
  Activity: Active
WM793 [5]
  Activity: Active
[12]
  Activity: 40%
[8]; Homo sapiens, WM3211, 72 h
  EC50: 2600 nM
[9]; Homo sapiens, WM793, 72 h
  EC50: 5700 nM

## C=C(C)[C@@H]1CC[C@]2(CO)CC[C@]3(C)[C@H](CC[C@@H]4[C@@]5(C)CC[C@H](OC(=O)C[n+]6ccc(N(C)C)cc6)C(C)(C)[C@@H]5CC[C@]43C)[C@@H]12 [listing 3 of 3 here]
[8]; Homo sapiens, WM3211, 72 h
  EC50: 600 nM
[9]; Homo sapiens, WM793, 72 h
  EC50: 2500 nM

## C=C(C)[C@@H]1CC[C@]2(COC(=O)C(C)[n+]3ccc(N(C)C)cc3)CC[C@]3(C)[C@H](CC[C@@H]4[C@@]5(C)CC[C@H](O)C(C)(C)[C@@H]5CC[C@]43C)[C@@H]12 (stereo partly drawn)
WM3211 [1]
  Activity: Active
WM3211 [6]
  Activity: Active
WM3211 [7]
  Activity: Active
[8]; Homo sapiens, WM3211, 72 h
  EC50: 800 nM
[9]; Homo sapiens, WM793, 72 h
  EC50: 2600 nM

## C=C(C)[C@@H]1CC[C@]2(COC(=O)CC[n+]3ccc(N(C)C)cc3)CC[C@]3(C)[C@H](CC[C@@H]4[C@@]5(C)CC[C@H](OC(=O)CC[n+]6ccc(N(C)C)cc6)C(C)(C)[C@@H]5CC[C@]43C)[C@@H]12
WM3211 [1]
  Activity: Active
WM793 [2]
  Activity: Active
WM3211 [3]
  Activity: Active
WM793 [4]
  Activity: Active
WM793 [5]
  Activity: Active
[8]; Homo sapiens, WM3211, 72 h
  EC50: 600 nM
[9]; Homo sapiens, WM793, 72 h
  EC50: 800 nM

## C=C(C)[C@@H]1CC[C@]2(COC(=O)C[n+]3ccc(N(C)C)cc3)CC[C@]3(C)[C@H](CC[C@@H]4[C@@]5(C)CC[C@H](OC(=O)C[n+]6ccc(N(C)C)cc6)C(C)(C)[C@@H]5CC[C@]43C)[C@@H]12 [listing 3 of 3 here]
[8]; Homo sapiens, WM3211, 72 h
  EC50: 400 nM
[9]; Homo sapiens, WM793, 72 h
  EC50: 400 nM

## C=C(C)[C@@H]1CC[C@]2(COC(=O)C(C)[n+]3ccc(N(C)C)cc3)CC[C@]3(C)[C@H](CC[C@@H]4[C@@]5(C)CC[C@H](OC(=O)C(C)[n+]6ccc(N(C)C)cc6)C(C)(C)[C@@H]5CC[C@]43C)[C@@H]12 (stereo partly drawn)
WM3211 [1]
  Activity: Active
WM793 [2]
  Activity: Active
WM3211 [3]
  Activity: Active
WM793 [4]
  Activity: Active
WM793 [5]
  Activity: Active
[8]; Homo sapiens, WM3211, 72 h
  EC50: 500 nM
[9]; Homo sapiens, WM793, 72 h
  EC50: 500 nM

## C=C(C[n+]1ccc(N(C)C)cc1)[C@@H]1CC[C@]2(COC(=O)C(C)[n+]3ccc(N(C)C)cc3)CC[C@]3(C)[C@H](CC[C@@H]4[C@@]5(C)CC[C@H](OC(=O)C(C)[n+]6ccc(N(C)C)cc6)C(C)(C)[C@@H]5CC[C@]43C)[C@@H]12 (stereo partly drawn) [listing 3 of 3 here]
[8]; Homo sapiens, WM3211, 72 h
  EC50: > 3500 nM
[9]; Homo sapiens, WM793, 72 h
  EC50: > 3500 nM

## C=C(C[n+]1ccc(N(C)C)cc1)[C@@H]1CC[C@]2(C(=O)O)CC[C@]3(C)[C@H](CC[C@@H]4[C@@]5(C)CC[C@H](OC(=O)C[n+]6ccc(N(C)C)cc6)C(C)(C)[C@@H]5CC[C@]43C)[C@@H]12 [listing 2 of 3 here]
WM3211 [1]
  Activity: inactive
WM3211 [6]
  Activity: inactive
WM3211 [7]
  Activity: Active
WM793 [5]
  Activity: Active

## C=C(C[n+]1ccc(N(C)C)cc1)[C@@H]1CC[C@]2(C(=O)O)CC[C@]3(C)[C@H](CC[C@@H]4[C@@]5(C)CC[C@H](OC(=O)C[n+]6ccc(N(C)C)cc6)C(C)(C)[C@@H]5CC[C@]43C)[C@@H]12 [listing 3 of 3 here]
[8]
  EC50: > 4700 nM
[9]
  EC50: > 4700 nM
